# Compound activity as filed in PubChem.
# CSN deneddyl inh – CSN deneddylation inhibition; Q92905; Purified CSN, SCF-Nedd8-OG deneddylation, fluorescence polarization; inhibition, % at 12.5 µM; 360,000 compounds, 0.38% hits;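 active = pattern-corrected inhibition above about 35%, with an unprinted fluorescence ratio check between 0.5 and 1.5, limit read from the data, passing the limit was not always enough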;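 note: 0% = enzyme with substrate and 100% = substrate without enzyme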
#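 Schedule: reaction 90 min, room temperature / Assay system: HEK293T-derived human Csn5 enzyme / Input: Csn5 at 0.24 nM final / Measure: inhibition of Csn5 cleavage, % / Control set: substrate-only high control, full reaction low control / Technique: fluorescence polarization of the substrate / Buffer or medium: Tris/NaCl/DTT buffer, pH 7.5 / Reagent: SCFSkp2-Nedd8OG substrate at 10 nM final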
# Rev-erbA mod – modulators of human Rev-erb alpha DNA binding; P20393; Rev-erbα–FITC-DNA binding, fluorescence polarization, 90 min; activity, % at 10 µM; 370,000 compounds, 0.79% hits;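 active = activity above about 14%, limit read from the data; passing the limit was not always enough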;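 note: 0% = DMSO wells with 35 nM protein and 100% = DMSO wells with 750 nM protein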
# aDG glyco act – alpha-DG glycosylation activation. Pro5-aDG cells, alpha-DG glycosylation AlphaScreen (IIH6); 0% Pro5, 100% B10-LARGE cell signal. activation, % at 10 µM. 360,000 compounds, 0.22% hits. AID 624168;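 active = activation of at least 8% versus controls, or a plate z-score of at least 8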;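 note: Pro5 are CHO cells carrying HIG-tagged alpha-DG that lacks glycosylation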
# HNF4A DNA FP – change in binding of human HNF4 alpha to DNA; HNF4a-FITC DNA binding, fluorescence polarization, 1 h; activity change, % at 10 µM; 360,000 compounds, 0.3% hits; P41235; in the data active = activity change above about 30%, passing the limit was not always enough
# Target sequence (P41235 whole entry, looked up): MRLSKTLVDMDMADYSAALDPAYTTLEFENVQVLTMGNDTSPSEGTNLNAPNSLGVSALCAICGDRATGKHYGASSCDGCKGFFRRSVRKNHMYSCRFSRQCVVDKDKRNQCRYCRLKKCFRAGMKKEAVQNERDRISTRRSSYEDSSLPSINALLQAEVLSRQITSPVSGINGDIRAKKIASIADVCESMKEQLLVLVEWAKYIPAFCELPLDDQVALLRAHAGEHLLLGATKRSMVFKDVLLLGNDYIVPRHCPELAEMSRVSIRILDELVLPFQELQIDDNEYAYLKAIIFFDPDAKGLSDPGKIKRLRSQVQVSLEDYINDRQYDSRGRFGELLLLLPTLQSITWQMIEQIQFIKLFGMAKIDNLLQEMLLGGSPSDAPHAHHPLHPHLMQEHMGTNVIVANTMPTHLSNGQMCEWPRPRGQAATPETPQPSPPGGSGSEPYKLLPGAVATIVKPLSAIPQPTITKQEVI
# Active calls of the source: *; . = no result shown. Shown are actives, neighbours in structure and some others; about 1.5% of the full set was active somewhere.
SMILES,CSN deneddyl inh,Rev-erbA mod,aDG glyco act,HNF4A DNA FP
COc1ccc(-c2nnc(SCc3c(F)cccc3F)n2N)cc1,.,-3.8,.,.
CCc1ccc2c(c1)c1nc(C)sc1n2CC,54.5*,1.2,0.2,-3.0
COC(=O)[C@]12C[C@H](CC(=O)NCc3ccc(C)o3)C(=O)N(CCc3ccc(OC)c(OC)c3)C1=C[C@H](C1CCCC1)O[C@@H]2C,.,0.8,.,.
CCN1/C(=C/C=C/C=C/C=C/c2sc3ccccc3[n+]2CC)Sc2ccccc21,15.8,-8.6,3.1,59.5*
CC1(C)Cc2ccccc2C2CC(O)C(=O)N21 (stereo not drawn),1.0,7.3,0.1,35.4*
COc1ccccc1C1CC(c2cccc(NS(C)(=O)=O)c2)=NN1S(=O)(=O)c1ccccc1 (stereo not drawn),22.4,-6.9,-0.1,81.3*
COCCCNC(=O)c1ccc2c(=O)n(Cc3ccccc3OC)c(=S)[nH]c2c1,-1.7,2.5,-0.1,0.6
N#Cc1c(-c2ccncc2)cc(-c2ccc(F)cc2)nc1N,2.8,13.0,0.4,-9.2
COc1ccccc1NC(=O)OC1CCC12CCCCC2 (stereo not drawn),.,-6.2,.,.
COc1ccc(C(=O)/C=C2\Sc3ccccc3N2C)cc1,-10.3,1.1,0.7,-1.4
CCN(CC)C(=O)CC[C@@H]1CC[C@]2(CCCN(C(=O)c3ccno3)C2)O1,.,-1.3,.,.
Nc1nc(SCC(=O)NCC2CCCO2)[nH]c(=O)c1NC(=O)c1ccco1 (stereo not drawn),46.3*,-0.3,0.1,2.9
CC(Oc1ccc(Cl)cc1Cl)C(=O)Nc1ccncc1 (stereo not drawn),48.0*,-1.1,0.4,-4.0
COC(=O)[C@]12C[C@H](CC(=O)N3CCN(C(=O)C4CC4)CC3)C(=O)N(CCc3ccc(OC)c(OC)c3)C1=C[C@H](C1CCCC1)O[C@@H]2C,.,1.1,.,.
COc1cc(/C=C/c2nc3ccccc3c(=O)[nH]2)cc(Cl)c1O,21.2,-27.1,-0.1,40.3*
COC(=O)[C@@H](C)NC(=O)C(Cc1ccc2c(c1)OCO2)NC(C)=O (stereo partly drawn),.,-2.5,.,.
O=C(O)CCc1ccc(-c2ccc(Br)cc2)n1-c1ccc(O)cc1,38.9*,-3.2,0.0,2.4
CNC1=C(N(C(C)=O)c2ccc(Br)cc2)C(=O)c2ccccc2C1=O,-1.3,7.3,8.7*,2.6
Nc1ccc(Oc2c(Cl)cccc2Cl)nc1,36.5*,1.4,-0.1,3.9
COc1ccccc1/C=C/C=N/NC(=O)c1cc(-c2ccco2)[nH]n1,44.9*,1.8,-0.1,-18.0
N#Cc1c(C(F)(F)F)cc(-c2ccc(Cl)c(Cl)c2)nc1SCCN1CCOCC1,4.6,3.4,0.4,4.5
Clc1ccc(C2=Nc3cc(Cl)ccc3OC2)cc1,-9.2,1.6,-0.3,68.0*
NS(=O)(=O)c1ccc(-c2ccc(/C=C3\NC(=S)NC3=O)o2)cc1,-1.4,-0.9,0.0,36.0*
CCOc1ccc2ccccc2c1/C=N/NC(=O)c1ccncc1,-1.7,3.5,-0.2,-0.3
COc1ccc(Br)cc1C(=O)Nc1cccc(-c2nnc(-c3ccco3)o2)c1,114.7*,6.2,-0.4,48.6*
SMILES,CSN deneddyl inh,Rev-erbA mod,aDG glyco act,HNF4A DNA FP
NC(=O)c1c(NC(=O)CSc2nnc(-c3ccco3)n2-c2ccccc2)sc2c1CCC2,36.3*,-31.9,0.7,-13.2
O=C1NC[C@H](CC2CCCCC2)N(CCC23CC4CC(CC(C4)C2)C3)C1=O,65.7*,3.5,0.1,6.0
O=c1c2c(c1=O)N(CCP(=O)(O)O)CCCN2,.,2.3,.,.
Cc1ccccc1Cn1cccc1/C=C1/C(=N)N2C=CSC2=NC1=O,41.0*,-4.6,0.2,5.0
Cc1nc(SCC(N)=O)[nH]c(=O)c1C,.,0.1,.,.
CN1CCc2c(sc(NC(=O)c3ccc(S(=O)(=O)N4CCc5ccccc54)cc3)c2C(N)=O)C1,.,-3.5,.,.
COC(=O)[C@]12C[C@H](CC(=O)NCCCCc3ccccc3)C(=O)N(CCc3ccc(OC)c(OC)c3)C1=C[C@H](COCc1ccccc1)O[C@@H]2C,.,8.3,.,.
C[C@H]1[C@@H](OC(=O)NCCc2c[nH]c3ccccc23)CC[C@@]23CCCN2C(=O)CCC[C@@H]13,.,1.3,.,.
COc1ccc(CN2CCC(CNC(=O)NC(C)C)CC2)cc1,.,0.2,.,.
COc1ccc(-c2noc(C3CCCN(C(=O)Nc4cc(C)cc(C)c4)C3)n2)cc1 (stereo not drawn),.,-2.6,.,.
Cc1cc(C(=O)O)ccc1-c1ccc(/C=C2\SC(=O)N(CC(=O)Nc3ccc4c(c3)OCO4)C2=O)o1,31.3,-24.9,0.1,36.4*
O=C(N/N=C\c1cccnc1)c1cc(-c2ccc(Cl)s2)[nH]n1,38.6*,-10.0,-0.2,8.1
